Active and inactive are the calls of the source. No cut-off for these calls is given here.
Key:
[1] = test system: SK-BR-3; assay: Cell cycle arrest in human SK-BR-3 cells assessed as accumulation at Sub-G1 phase at 0.10 uM after 6 hrs using propidium iodide staining by FACS analysis; assay type: functional
[2] = test system: SK-BR-3; assay: Cell cycle arrest in human SK-BR-3 cells assessed as accumulation at G1 phase at 0.10 uM after 6 hrs using propidium iodide staining by FACS analysis; assay type: functional
In short: (§1)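 SKBR-3 cells in RPMI1640 with 10% heat-inactivated FBS at 37 °C and 5% CO₂ were treated for the stated times. Cells were fixed overnight in 70% EtOH at −20 °C, then stained with propidium iodide buffer (38 mM sodium citrate pH 7.5, 69 µM PI, 120 µg/mL RNase A) for 15 min at room temperature in the dark. Up to 1×10⁴ gated cells were analyzed by flow cytometry, giving percent distribution per phase.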

[3] = test system: SK-BR-3; assay: Cell cycle arrest in human SK-BR-3 cells assessed as accumulation at S phase at 0.10 uM after 6 hrs using propidium iodide staining by FACS analysis; assay type: functional; in short: as §1
[4] = test system: SK-BR-3; assay: Cell cycle arrest in human SK-BR-3 cells assessed as accumulation at S phase at 0.10 uM after 12 hrs using propidium iodide staining by FACS analysis; assay type: functional; in short: as §1
[5] = test system: SK-BR-3; assay: Cell cycle arrest in human SK-BR-3 cells assessed as accumulation at Sub-G1 phase at 0.25 uM after 12 hrs using propidium iodide staining by FACS analysis; assay type: functional
[6] = test system: SK-BR-3; assay: Cell cycle arrest in human SK-BR-3 cells assessed as accumulation at G2/M phase at 0.25 uM after 12 hrs using propidium iodide staining by FACS analysis; assay type: functional; in short: as §1
[7] = test system: SK-BR-3; assay: Cell cycle arrest in human SK-BR-3 cells assessed as accumulation at G2/M phase at 0.50 uM after 12 hrs using propidium iodide staining by FACS analysis; assay type: functional; in short: as §1
[8] = test system: SK-BR-3; assay: Cell cycle arrest in human SK-BR-3 cells assessed as accumulation at Sub-G1 phase at 5 uM after 12 hrs using propidium iodide staining by FACS analysis; assay type: functional
[9] = test system: SK-BR-3; assay: Cell cycle arrest in human SK-BR-3 cells assessed as accumulation at G2/M phase at 0.10 uM after 18 hrs using propidium iodide staining by FACS analysis; assay type: functional; in short: as §1
[10] = test system: SK-BR-3; assay: Cell cycle arrest in human SK-BR-3 cells assessed as accumulation at S phase at 0.50 uM after 18 hrs using propidium iodide staining by FACS analysis; assay type: functional
[11] = test system: SK-BR-3; assay: Cell cycle arrest in human SK-BR-3 cells assessed as accumulation at Sub-G1 phase at 5 uM after 18 hrs using propidium iodide staining by FACS analysis; assay type: functional
[12] = test system: SK-BR-3; assay: Cell cycle arrest in human SK-BR-3 cells assessed as accumulation at G1 phase at 5 uM after 18 hrs using propidium iodide staining by FACS analysis; assay type: functional; in short: as §1
[13] = test system: SK-BR-3; assay: Cell cycle arrest in human SK-BR-3 cells assessed as accumulation at S phase at 0.10 uM after 24 hrs using propidium iodide staining by FACS analysis; assay type: functional; in short: as §1
[14] = test system: SK-BR-3; assay: Cell cycle arrest in human SK-BR-3 cells assessed as accumulation at Sub-G1 phase at 0.25 uM after 24 hrs using propidium iodide staining by FACS analysis; assay type: functional
[15] = test system: SK-BR-3; assay: Cell cycle arrest in human SK-BR-3 cells assessed as accumulation at Sub-G1 phase at 0.50 uM after 24 hrs using propidium iodide staining by FACS analysis; assay type: functional
[16] = test system: SK-BR-3; assay: Cell cycle arrest in human SK-BR-3 cells assessed as accumulation at G2/M phase at 5 uM after 24 hrs using propidium iodide staining by FACS analysis; assay type: functional; in short: as §1
[17] = test system: A549; assay: Growth inhibition of human A549 cells after 48 hrs by SRB assay; assay type: functional
[18] = test system: HCT-116; assay: Growth inhibition of human HCT116 cells after 48 hrs by SRB assay; assay type: functional
[19] = test system: HCT-15; assay: Growth inhibition of human HCT15 cells after 48 hrs by SRB assay; assay type: functional
[20] = test system: IGROV-1; assay: Growth inhibition of human IGROV1 cells after 48 hrs by SRB assay; assay type: functional
[21] = test system: TK-10; assay: Growth inhibition of human TK10 cells after 48 hrs by SRB assay; assay type: functional
[22] = test system: MCF7; assay: Growth inhibition of human MCF7 cells after 48 hrs by SRB assay; assay type: functional
[23] = test system: BT-549; assay: Growth inhibition of human BT549 cells after 48 hrs by SRB assay; assay type: functional
[24] = test system: T47D; assay: Growth inhibition of human T47D cells after 48 hrs by SRB assay; assay type: functional
[25] = test system: HT-29; assay: Antitumor activity against human HT-29 cells xenografted in BALB/c athymic nu/nu mouse assessed as decrease in tumor weight at 5 mg/kg/day, ip administered 5 times per week for 3 weeks; assay type: functional, organism-based
In short: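 Athymic BALB/c nu/nu mice received s.c. HT29 cells in Matrigel, 200 µL per site at two flank sites. Treatment started at ~200 mm³: 5 mg/kg/d i.p., five times weekly for three weeks, in 1% DMSO/sesame oil; controls got vehicle. Three mice per group. Tumors were measured twice weekly by caliper, volume = width²×length/2. Tumors were excised and weighed at the end.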

[26] = AUC (0 to t) in Sprague-Dawley rat at 20 mg/kg, ip; assay type: ADME, organism-based; parameters: dose 20 mg/kg, route intraperitoneal; settings: plasma
In short: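 Male Sprague–Dawley rats (300–350 g), n=3, fasted overnight with water available, given a single 20 mg/kg i.p. dose in PBS with 0.1% Tween80 and 20% DMSO. Blood drawn into heparinized tubes at 0, 0.25, 0.5, 1, 2, 4, 8 and 24 h. Plasma measured by LC-MS/MS against an internal standard. Parameters from non-compartmental analysis.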

[27] = test system: SK-BR-3; assay: Cell cycle arrest in human SK-BR-3 cells assessed as accumulation at G2/M phase at 0.50 uM after 3 hrs using propidium iodide staining by FACS analysis; assay type: functional; in short: as §1
[28] = test system: SK-BR-3; assay: Cell cycle arrest in human SK-BR-3 cells assessed as accumulation at G2/M phase at 0.25 uM after 3 hrs using propidium iodide staining by FACS analysis; assay type: functional; in short: as §1
[29] = test system: SK-BR-3; assay: Cell cycle arrest in human SK-BR-3 cells assessed as accumulation at S phase at 0.50 uM after 6 hrs using propidium iodide staining by FACS analysis; assay type: functional
[30] = test system: SK-BR-3; assay: Cell cycle arrest in human SK-BR-3 cells assessed as accumulation at G1 phase at 5 uM after 6 hrs using propidium iodide staining by FACS analysis; assay type: functional; in short: as §1
[31] = test system: SK-BR-3; assay: Cell cycle arrest in human SK-BR-3 cells assessed as accumulation at Sub-G1 phase at 0.10 uM after 12 hrs using propidium iodide staining by FACS analysis; assay type: functional

`Cc1ccc(C)c(COc2cc(NC(=O)c3ccc4c(c3)OCO4)ccc2N(C)S(C)(=O)=O)c1` showed an Activity [1] of 3.6%, an Activity [2] of 71.43% and an Activity [3] of 15.84%. The Activity [4] was 8.17%, the Activity [5] was 6.85% and the Activity [6] was 13.35%. The Activity [7] was 24.26%, the Activity [8] was 9.76% and the Activity [9] was 9.71%. For the same molecule, the Activity [10] was 7.28%, the Activity [11] was 8.31% and the Activity [12] was 63.55%. For the same molecule, the Activity [13] was 8.91%, the Activity [14] was 24.95% and the Activity [15] was 27.94%. The Activity [16] was 28.29%, the “growth inhibition (GI)” value [17] was “Dose-dependent effect” and the GI50 ([17]; A549, 48 h) was 0.278 µM. For the same molecule, the TGI ([17]; A549, 48 h) was 13.6 µM, the CC50 ([17]; A549, 48 h, read-out: LC50 (the source's name)) was > 100 µM and the “growth inhibition (GI)” value [18] was “Dose-dependent effect”. For the same molecule, the TGI ([18]; HCT-116, 48 h) was 1.02 µM, the CC50 ([18]; HCT-116, 48 h, read-out: LC50 (the source's name)) was > 100 µM and the “growth inhibition (GI)” value [19] was “Dose-dependent effect”. The GI50 ([19]; HCT-15, 48 h) was 0.289 µM, the TGI ([19]; HCT-15, 48 h) was > 100 µM and the CC50 ([19]; HCT-15, 48 h, read-out: LC50 (the source's name)) was > 100 µM. The “growth inhibition (GI)” value [20] was “Dose-dependent effect”, the GI50 ([20]; IGROV-1, 48 h) was 0.237 µM and the TGI ([20]; IGROV-1, 48 h) was > 100 µM. The CC50 ([20]; IGROV-1, 48 h, read-out: LC50 (the source's name)) was > 100 µM, the “growth inhibition (GI)” value [21] was “Dose-dependent effect” and the GI50 ([21]; TK-10, 48 h) was 0.354 µM. For the same molecule, the TGI ([21]; TK-10, 48 h) was > 100 µM, the CC50 ([21]; TK-10, 48 h, read-out: LC50 (the source's name)) was > 100 µM and the “growth inhibition (GI)” value [22] was “Dose-dependent effect”. For the same molecule, the TGI ([22]; MCF7, 48 h) was > 100 µM, the CC50 ([22]; MCF7, 48 h, read-out: LC50 (the source's name)) was > 100 µM and the “growth inhibition (GI)” value [23] was “Dose-dependent effect”. For the same molecule, the GI50 ([23]; BT-549, 48 h) was 0.656 µM, the TGI ([23]; BT-549, 48 h) was > 100 µM and the CC50 ([23]; BT-549, 48 h, read-out: LC50 (the source's name)) was > 100 µM. The GI50 [24] was 0.682 µM, the TGI [24] was > 100 µM and the “growth inhibition (GI)” value [24] was “Dose-dependent effect”. The CC50 ([24]; read-out: LC50 (the source's name)) was > 100 µM, the Activity [25] was “Active” and the AUC(0-t) [26] was 16300 ng·h/mL. It also gave an Activity [27] of 11.54%, an Activity [28] of 10.77% and an Activity [29] of 14.73%. The Activity [30] was 64.76% and the Activity [31] was 5.27%.

Source: ChEMBL document CHEMBL1932938, “From COX-2 inhibitor nimesulide to potent anti-cancer agent: synthesis, in vitro, in vivo and pharmacokinetic evaluation” (Eur J Med Chem, 2012)
